Assay results from ChEMBL document CHEMBL4842314, “Synthesis and SAR evaluation of coumarin derivatives as potent cannabinoid receptor agonists” (Eur J Med Chem, 2021).

Legend:
Cannabinoid receptor 1 [1] = molecular target: T1, Cannabinoid receptor 1 (Homo sapiens, UniProt P21554); assay: Displacement of [3H]-CP55940 from human recombinant CB1 receptor expressed in CHO-K1 cell membrane measured after 3 hrs by scintillation spectrometry; type: cell membranes
Cannabinoid receptor 2 [2] = molecular target: T2, Cannabinoid receptor 2 (Homo sapiens, UniProt P34972); assay: Displacement of [3H]-CP55940 from human recombinant CB2 receptor expressed in CHO-K1 cell membrane at 1 uM measured after 3 hrs by scintillation spectrometry; type: cell membranes
Cannabinoid receptor 2 [3] = molecular target: T2, Cannabinoid receptor 2; assay: Agonist activity at human recombinant CB2 receptor expressed in CHO-K1 cell membrane assessed as increase in GTPgammaS binding at 1 uM pretreated for 30 mins followed by [35S]GTPgammaS addition for 90 mins by [35S]GTP-gammaS binding assay relative to CP55940; type: functional, cell membranes; settings: filed as agonist, time 120.0 min
Summary of the method: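 Membranes (5 μg) from PathHunter CHOK1 cells stably expressing hCB1 or hCB2 pre-incubated 30 min at room temperature with test ligand at 1 μM final, 1 μM GDP and 5 μg saponin in Tris-HCl pH 7.4, MgCl2, NaCl, EDTA, BSA, DTT. [35S]GTPγS (0.3 nM final) was then added for 90 min at 25 °C. Filtration on GF/B. Emax given relative to CP55,940 (100%), two experiments in duplicate.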

Cannabinoid receptor 2 [4] = molecular target: T2, Cannabinoid receptor 2; assay: Displacement of [3H]-CP55940 from human recombinant CB2 receptor expressed in CHO-K1 cell membrane measured after 3 hrs by scintillation spectrometry; type: cell membranes
Cannabinoid receptor 1 [5] = molecular target: T1, Cannabinoid receptor 1; assay: Displacement of [3H]-CP55940 from human recombinant CB1 receptor expressed in CHO-K1 cell membrane at 1 uM measured after 3 hrs by scintillation spectrometry; type: cell membranes

T1 sequence (P21554 whole entry): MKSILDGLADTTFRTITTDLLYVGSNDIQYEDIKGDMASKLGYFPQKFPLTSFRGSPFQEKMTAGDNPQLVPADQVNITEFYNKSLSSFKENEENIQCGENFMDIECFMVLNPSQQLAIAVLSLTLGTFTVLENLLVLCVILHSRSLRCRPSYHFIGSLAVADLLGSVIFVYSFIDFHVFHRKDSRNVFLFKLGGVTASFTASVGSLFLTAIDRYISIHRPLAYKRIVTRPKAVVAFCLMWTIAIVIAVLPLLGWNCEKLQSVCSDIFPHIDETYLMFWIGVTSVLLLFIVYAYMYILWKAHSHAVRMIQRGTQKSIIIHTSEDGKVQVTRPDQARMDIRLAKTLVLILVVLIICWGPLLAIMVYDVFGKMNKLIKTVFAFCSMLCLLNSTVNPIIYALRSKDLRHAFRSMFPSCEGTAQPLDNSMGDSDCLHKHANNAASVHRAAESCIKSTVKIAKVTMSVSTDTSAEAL
T2 sequence (P34972 whole entry): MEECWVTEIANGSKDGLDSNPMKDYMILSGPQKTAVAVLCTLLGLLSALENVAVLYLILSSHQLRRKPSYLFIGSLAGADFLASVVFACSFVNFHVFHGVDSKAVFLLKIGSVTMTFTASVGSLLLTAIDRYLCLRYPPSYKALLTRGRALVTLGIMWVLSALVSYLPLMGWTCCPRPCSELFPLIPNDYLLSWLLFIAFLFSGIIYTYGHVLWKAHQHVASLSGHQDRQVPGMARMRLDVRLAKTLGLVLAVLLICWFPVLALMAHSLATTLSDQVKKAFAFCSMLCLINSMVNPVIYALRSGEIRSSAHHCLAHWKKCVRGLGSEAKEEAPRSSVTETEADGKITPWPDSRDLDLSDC

SMILES	Ki (Cannabinoid receptor 1 [1]; read-out: pKi (converted)) [nM]	inhibition (Cannabinoid receptor 2 [2]; filed as agonist) [%]	Emax (Cannabinoid receptor 2 [3]) [%]	Ki (Cannabinoid receptor 2 [4]; read-out: Ki) [nM]	inhibition (Cannabinoid receptor 1 [5]) [%]	inhibition (Cannabinoid receptor 1 [5]; filed as agonist) [%]	inhibition (Cannabinoid receptor 2 [2]) [%]	Ki (Cannabinoid receptor 2 [4]; read-out: pKi (converted)) [nM]	Ki (Cannabinoid receptor 1 [1]; read-out: Ki) [nM]
CCCCC1(c2cc(O)c3cc(Cc4cccnc4)c(=O)oc3c2)CCCC1	> 1000	> 50	82	310	19				
CCCCCCC(C)(C)c1cc(O)c2cc(Cc3ccccc3)c(=O)oc2c1		> 50				> 50			
CCCCC(C)(C)c1cc(O)c2cc(Cc3ccccc3O)c(=O)oc2c1	> 1000				24		37	> 1000	
CCCCCc1cc(OC)c2cc(Cc3ccncc3)c(=O)oc2c1	> 1000				0		11	> 1000	
CCCCCCC(C)(C)c1cc(O)c2cc(Cc3ccccc3C(F)(F)F)c(=O)oc2c1	1000	42				49		> 1000	
CCCCC(C)(C)c1cc(OC)c2cc(Cc3ccccc3)c(=O)oc2c1						> 50	39	> 1000	486
CCCCCCC(C)(C)c1cc(O)c2cc(Cc3ccccc3C)c(=O)oc2c1	> 1000	> 50		222		47			
CCCCC1(c2cc(O)c3cc(Cc4ccncc4)c(=O)oc3c2)CCCCC1	> 1000	46			5			> 1000	
CCCCCCC(C)(C)c1cc(OC)c2cc(Cc3ccccc3OC)c(=O)oc2c1		> 50				> 50			
CCCCC1(c2cc(O)c3cc(-c4ccccc4C)c(=O)oc3c2)CCCC1	> 1000	43			4			> 1000	
CCCCC1(c2cc(OC)c3cc(Cc4ccncc4)c(=O)oc3c2)CCCCC1	> 1000				26		3	> 1000	
CCCCC1(c2cc(OC)c3cc(-c4ccc(C(F)(F)F)cc4)c(=O)oc3c2)CCCC1	> 1000				3		-4	> 1000	
CCCCC(C)(C)c1cc(OC)c2cc(Cc3ccccc3C)c(=O)oc2c1						> 50	32	> 1000	217
CCCCCCC(C)(C)c1cc(OC)c2cc(Cc3ccccc3C(F)(F)F)c(=O)oc2c1	> 1000				26		3	> 1000	
CCCCc1cc2c(OC)cc(C3(CCCC)CCCC3)cc2oc1=O	> 1000				15		-1	> 1000	
CCCCC1(c2cc(O)c3cc(Cc4ccncc4)c(=O)oc3c2)CCCC1	> 1000						21	> 1000	
CCCCC(C)(C)c1cc(O)c2cc(Cc3ccccc3)c(=O)oc2c1	> 1000				12		24	> 1000	
CCCCCc1cc(O)c2cc(Cc3cccnc3)c(=O)oc2c1	> 1000							> 1000	
CCCCC1(c2cc(O)c3cc(-c4ccccc4O)c(=O)oc3c2)CCCC1	> 1000						-2	> 1000	
CCCCC1(c2cc(OC)c3cc(Cc4ccccn4)c(=O)oc3c2)CCCC1	> 1000				29		20	> 1000	
CCCCC1(c2cc(O)c3cc(-c4ccc(C(F)(F)F)cc4)c(=O)oc3c2)CCCC1	> 1000						-10	> 1000	
CCCCC1(c2cc(O)c3cc(CC)c(=O)oc3c2)CCCC1	> 1000	> 50	87	60.6	34				
CCCCC1(c2cc(OC)c3cc(-c4ccccc4C)c(=O)oc3c2)CCCC1	> 1000							> 1000	
CCCCC1(c2cc(OC)c3cc(C)c(=O)oc3c2)CCCC1	> 1000				16		1	> 1000	
CCCCC1(c2cc(OC)c3cc(-c4ccccc4OC)c(=O)oc3c2)CCCC1	> 1000				-10			> 1000	
CCCCc1cc2c(OC)cc(C3(CCCC)CCCCC3)cc2oc1=O	> 1000						2	> 1000	
